Experiments:
[1] = In vitro inhibition of [3H]GABA uptake in rat synaptosomes; type: functional, subcellular, Brain
Summary of the method: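 Rat forebrain homogenized in ice-cold 0.32 M sucrose, spun 10 min at 600g at 4 °C, and the pellet resuspended in pH 7.4 Na/K/Ca/Mg phosphate-glucose buffer. Synaptosomes (0.1 mg protein) preincubated with test substance 8 min at 30 °C. [3H]GABA (final 0.9 nM) plus unlabeled GABA (final 0.9 nM) then added for a further 8 min, followed by filtration. Uptake in the presence of 500 μM nipecotic acid subtracted. IC50 is the mean of 3–7 determinations ± SE.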

[2] = test system: Mus musculus; assay: In vivo anticonvulsant effect of DMCM-induced clonic seizures in mice at 15 mg/kg intraperitoneal dose expressed as effective dose; type: functional; conditions: ip
Summary of the method: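 Mice; test compound given ip. Clonic seizures induced with DMCM at 15 mg/kg ip. Inhibition of clonic seizures scored by observation, and ED50 expressed in mg/kg.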

[3] = species on record: Mus musculus; assay: Anticonvulsant effect of DMCM-induced seizures in mice expressed as effective dose
[4] = Lipophilicity measured as partition between octanol and pH 7.4 buffer; type: physicochemical; conditions: octanol/pH 7.4 buffer

SMILES | IC50 [1] | ED50 [2] | further results
Cl.Cn1cccc1/C(=C\CCN1CCC=C(C(=O)O)C1)c1ccccc1 | 130 nM | 1.8 mg/kg | –
Cc1ccsc1/C(=C\CCN1CCCC(C(=O)O)C1)c1ccccc1 (configuration not stated) | 290 nM | – | –
Cc1ccsc1C(=CCCN1CCC[C@H](C(=O)O)C1)c1sccc1C | 218 nM | – | –
O=C(O)C1=CCCN(CC/C=C(/c2ccccc2)c2cccs2)C1 | 265 nM | – | –
Cl.O=C(O)C1CCCN(CCC=C(c2ccccc2)c2ccccc2)C1 (configuration not stated) | 330 nM | 3.1 mg/kg | –
Cc1ccccc1/C(=C/CCN1CCC[C@H](C(=O)O)C1)c1sccc1C.Cl | – | 1.2 mg/kg | –
Cc1ccsc1/C(=C\CCN1CCC=C(C(=O)O)C1)c1ccc(Cl)cc1Cl | 320 nM | – | –
Cc1ccccc1/C(=C/CCN1CCC=C(C(=O)O)C1)c1sccc1C.Cl | 130 nM | 1.9 mg/kg | –
Cc1cc(Cl)ccc1/C(=C/CCN1CCC=C(C(=O)O)C1)c1sccc1C | 300 nM | – | –
COc1ccc(C(OCCN2CCCC(C(=O)O)C2)c2ccc(OC)cc2)cc1 (configuration not stated) | > 3000 nM | – | –
Cc1ccccc1C(OCCN1CCCC(C(=O)O)C1)c1ccccc1C (configuration not stated) | 388 nM | – | –
Cl.O=C(O)C1=CCCN(CCC=C(c2ccccc2)c2ccccc2)C1 | 341 nM | 3.6 mg/kg | –
O=C(O)C1CCCN(CCOC(c2ccccc2)c2ccccc2)C1 (configuration not stated) | 1370 nM | – | –
O=C(O)[C@H]1CCCN(CCC=C2c3ccccc3-c3ccccc32)C1 | 1920 nM | – | –
CN1C(=O)CN=C(c2ccccc2)c2cc(Cl)ccc21 [DIAZEPAM] | – | – | ED50 [3]: 2.5 mg/kg
Cc1ccsc1/C(=C\CCN1CCC[C@H](C(=O)O)C1)c1cccs1.Cl | 60 nM | 2.5 mg/kg | –
Cc1ccccc1C(=CCCN1CCC[C@H](C(=O)O)C1)c1ccccc1C.Cl | – | 1.3 mg/kg | –
Cc1ccsc1/C(=C\CCN1CCC=C(C(=O)O)C1)c1cc(Cl)cc(Cl)c1 | 1860 nM | – | –
O=C(O)C1CCCN(CCC=C(c2cccs2)c2cccs2)C1 (configuration not stated) | 256 nM | – | –
Cc1ccsc1C(=CCCN1CCCC(C(=O)O)C1)c1sccc1C.Cl (configuration not stated) | 87 nM | 2.6 mg/kg | –
Cc1ccsc1/C(=C\CCN1CCC[C@@H](C(=O)O)C1)c1cccs1 | 690 nM | – | –
Cc1ccsc1/C(=C\CCN1CCC=C(C(=O)O)C1)c1ccc(Cl)cc1 | 848 nM | – | –
Cc1ccsc1C(=CCCN1CCC=C(C(=O)O)C1)c1sccc1C.Cl | 138 nM | 1.8 mg/kg | –
Cc1ccc(/C(=C/CCN2CCC[C@H](C(=O)O)C2)c2sccc2C)c(C)c1 | 264 nM | – | –
Cc1ccsc1/C(=C\CCN1CCC[C@H](C(=O)O)C1)c1c(C)cccc1C | 247 nM | – | –
Cc1ccsc1C(=CCCN1CCC[C@@H](C(=O)O)C1)c1sccc1C.Cl [TIAGABINE HYDROCHLORIDE] | 67 nM | 1.2 mg/kg | logD [4]: 1.59
Cc1ccsc1/C(=C\CCN1CCC=C(C(=O)O)C1)c1cccs1.Cl | 112 nM | 2.1 mg/kg | –

From ChEMBL document CHEMBL1126711, “The synthesis of novel GABA uptake inhibitors. 1. Elucidation of the structure-activity studies leading to the choice of (R)-1-[4,4-bis(3-methyl-2-thienyl)-3-butenyl]-3-piperidinecarboxylic acid (tiagabine) as an anticonvulsant drug candidate” (J Med Chem, 1993)
